Tests used:
[1] = tested on: rat; test: concentration in feces after dosing; settings: dosed: benzo(a)pyrene, 40 umol/kg, iv, male, Sprague Dawley
[2] = tested on: rat; test: concentration in adipose after dosing; settings: dosed: benzo(a)pyrene, 40 umol/kg, iv, male, Sprague Dawley
[3] = tested on: rat; test: concentration in lung after dosing; settings: dosed: benzo(a)pyrene, 40 umol/kg, iv, male, Sprague Dawley
[4] = tested on: rat; test: concentration in kidney after dosing; settings: dosed: benzo(a)pyrene, 40 umol/kg, iv, male, Sprague Dawley
[5] = tested on: rat; test: concentration in skin after dosing; settings: dosed: benzo(a)pyrene, 40 umol/kg, iv, male, Sprague Dawley
[6] = tested on: rat; test: concentration in blood after dosing; settings: male
[7] = tested on: rat; test: concentration in liver after dosing; settings: dosed: benzo(a)pyrene, 40 umol/kg, iv, male, Sprague Dawley
[8] = tested on: rat; test: concentration in urine after dosing; settings: dosed: benzo(a)pyrene, iv, male, Sprague Dawley
[9] = tested on: rat; test: amount in urine after dosing (umol); settings: dosed: tert-amyl methyl ether, 38.4 ppm, inhalation, duration: 4 hr, F344 (Harlan Winkelmann)
[10] = tested on: human; test: amount in urine after dosing (umol); settings: dosed: tert-amyl methyl ether, 38.4 ppm, inhalation, duration: 4 hr
How it was run: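 Points were largely digitised from plot screenshots with WebPlotDigitizer or otherwise copied from tables, and they remain in the units each source reported. They come from published in vivo toxicokinetic studies and two structured collections. Sampling and analytical methods follow each source and were often not reported.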

[11] = tested on: rat; settings: dosed: benzo[a]pyrene, 50 umol/kg, dermal, duration: continuous, male, Wistar
[12] = tested on: rat; settings: dosed: benzo[a]pyrene, 50 umol/kg, oral, male, Wistar
[13] = tested on: rat; settings: dosed: benzo[a]pyrene, 10 umol/kg, dermal, duration: continuous, male, Wistar
[14] = tested on: rat; settings: dosed: benzo[a]pyrene, 20 umol/kg, oral, male, Wistar
[15] = tested on: rat; settings: dosed: benzo[a]pyrene, 20 umol/kg, dermal, duration: continuous, male, Wistar
[16] = tested on: rat; settings: dosed: benzo[a]pyrene, 10 umol/kg, oral, male, Wistar
[17] = tested on: rat; test: concentration in serum after dosing; settings: dosed: benzo[a]pyrene, 20 mg/kg, oral, male, Wistar
[18] = tested on: rat; settings: dosed: benzo[a]pyrene, 1 mg/kg, iv, male, Sprague Dawley
[19] = tested on: rat; settings: dosed: benzo[a]pyrene, 1 mg/kg, iv, male, Sprague Dawley; remark: listed apart in the source
[20] = tested on: rat; test: concentration in blood after dosing; settings: dosed: perchloroethylene, 12500 ppm, dermal, duration: 4 hr, male, F344
[21] = tested on: rat; test: concentration in blood after dosing; settings: dosed: perchloroethylene, 12500 ppm, dermal, duration: 4 hr, male, F344; remark: listed apart in the source
[22] = tested on: rat; test: concentration in blood after dosing; settings: dosed: perchloroethylene, 12500 ppm, dermal, duration: 4 hr, male, F344; remark: listed apart in the source

Oc1ccc2ccc3c4ccccc4cc4ccc1c2c43 [3-hydroxybenzo(a)pyrene]
Settings | concentration in adipose, [2] [µmol/kg] | concentration in feces, [1] [µmol/kg] | concentration in kidney, [4] [µmol/kg] | concentration in liver, [7] [µmol/kg] | concentration in lung, [3] [µmol/kg] | concentration in skin, [5] [µmol/kg]
2 h | 0.0241 | 0.0001 | 0.195 | 0.49 | 0.023 | 0.385
4 h | 0.0381 | 0.0004 | 0.429 | 0.588 | 0.0236 | 0.232
8 h | 0.0582 | 0.0035 | 0.65 | 0.141 | 0.0176 | 0.135
16 h | 0.0348 | 0.471 | 0.583 | 0.0819 | 0.0153 | 0.103
24 h | 0.033 | 4.71 | 0.347 | 0.0528 | 0.0102 | 0.041
33 h | 0.0322 | 7.72 | 0.293 | 0.0505 | 0.0085 | 0.0215
48 h | 0.0192 | 8.75 | 0.0936 | 0.0149 | 0.0047 | 0.0148
72 h | 0.0114 | 12.9 | 0.0512 | 0.0096 | 0.0045 | 0.0073

[6], dosed: benzo(a)pyrene, 40 umol/kg, iv, Sprague Dawley
Settings | concentration in blood [µmol/kg]
2 h | 0.105
4 h | 0.0863
8 h | 0.0912
16 h | 0.0388
24 h | 0.0235
33 h | 0.0142
48 h | 0.0084
72 h | 0.0047

concentration in urine, [8]
Settings | 2 h | 4 h | 4.5 h | 8 h | 16 h | 24 h | 33 h | 48 h | 72 h
0.01 mg/kg | – | – | 0.000494 mg/kg | – | – | 0.000582 mg/kg | – | 6.8e-05 mg/kg | 2.3e-05 mg/kg
0.05 mg/kg | – | – | 0.0016 mg/kg | – | – | 0.0025 mg/kg | – | 0.000305 mg/kg | 0.000115 mg/kg
40 umol/kg | 0.0001 µmol/kg | 0.0022 µmol/kg | – | 0.0119 µmol/kg | 0.0604 µmol/kg | 0.068 µmol/kg | 0.19 µmol/kg | 0.149 µmol/kg | 0.209 µmol/kg

CCC(C)(O)C(=O)O (stereo not drawn) [2-hydroxy-2-methyl butyrate]
Settings | amount in urine
[9], 5.978 h | 0.204
[9], 12 h | 0.29
[9], 18.07 h | 0.213
[9], 24.08 h | 0.0776
[9], 29.94 h | 0.0345
[9], 36.02 h | 0.092
[9], 42.04 h | 0.103
[9], 48.11 h | 0.0517
[10], 0.1093 h | 54.7
[10], 6.284 h | 93.4
[10], 12.15 h | 100
[10], 18.2 h | 59.9
[10], 24.12 h | 39.1
[10], 30.12 h | 33.6
[10], 36.29 h | 57.8
[10], 42.13 h | 29.8
[10], 48.22 h | 51.6

Oc1ccc2ccc3c4ccccc4cc4ccc1c2c43 [3-OH-benzo[a]pyrene]
Settings | amount in urine after dosing [µg]
[11], 23.15 h | 4.97
[11], 47.4 h | 8.97
[11], 71.67 h | 13.3
[11], 95.8 h | 17.3
[11], 120.35 h | 20
[11], 144.4 h | 20.8
[12], 23.43 h | 7.37
[12], 47.73 h | 18.4
[12], 71.9 h | 31.3
[12], 95.37 h | 33.1
[12], 120.29 h | 33.4
[12], 144.04 h | 33.6
[13], 23.76 h | 0.169
[13], 48.25 h | 1.6
[13], 72.44 h | 5.62
[13], 96.26 h | 8.27
[13], 120.41 h | 10.3
[13], 145.21 h | 10.7
[14], 24.03 h | 3.66
[14], 47.78 h | 5.43
[14], 72.42 h | 7.03
[14], 96.58 h | 7.51
[14], 121.02 h | 8.21
[14], 144.77 h | 8.23
[15], 23.4 h | 0.591
[15], 48.57 h | 2.38
[15], 72.51 h | 6.61
[15], 96.49 h | 9.6
[15], 120.43 h | 10.6
[15], 145.24 h | 11
[16], 23.94 h | 0.884
[16], 48.41 h | 1.94
[16], 72.16 h | 3.75
[16], 96.63 h | 4.84
[16], 120.41 h | 5.22
[16], 144.81 h | 5.41

Oc1ccc2ccc3c4ccccc4cc4ccc1c2c43 [3-hydroxybenzo[a]pyrene]
Settings | amount in feces after dosing [ng] | amount in urine after dosing [ng] | concentration in serum [ng/mL]
[17], 1.009 h | – | – | 1.32
[17], 2.018 h | – | – | 1.26
[17], 3.995 h | – | – | 5.22
[17], 6.005 h | – | – | 4.15
[17], 7.982 h | – | – | 2.24
[17], 9.992 h | – | – | 1.6
[18], 10.02 h | – | 46.8 | –
[18], 23.97 h | – | 166 | –
[18], 47.95 h | – | 220 | –
[18], 71.92 h | – | 269 | –
[18], 95.9 h | – | 310 | –
[18], 119.75 h | – | 346 | –
[19], 10.07 h | 4790 | – | –
[19], 24.05 h | 16900 | – | –
[19], 48.1 h | 22700 | – | –
[19], 72.03 h | 23700 | – | –
[19], 96.08 h | 24500 | – | –
[19], 120 h | 24900 | – | –

ClC(Cl)=C(Cl)Cl [perchloroethylene]
concentration in blood [ng/mL]
Settings | 0.5 h | 1 h | 2 h | 3 h | 4 h
[20] | 3610 | 15200 | 19600 | 13900 | 29200
[21] | 17000 | 45000 | 39600 | 31600 | 42600
[22] | 6940 | 32300 | 29900 | 17500 | 32300

[6], dosed: perchloroethylene, 12500 ppm, dermal, duration: 4 hr, F344
Settings | concentration in blood [ng/mL]
0.5 h | 20600
1 h | 21100
2 h | 21500
3 h | 25200
4 h | 29200
